High-throughput results: PubChem, several laboratories
MC4R barr agon = MC4R agonists recruiting beta-arrestin, primary screen, cell-based, luminescence, agonist arm of biased-ligand search. 360,000 compounds, 0.98% hits. activation, % at 8.9 µM. Melanocortin receptor 4 (Homo sapiens), P32245. U2OS MC4R beta-arrestin complementation; percent of melanotan II response, DMSO zero. AID 540308, 2011;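 active = activation above a per-plate cutoff, the mean activation of sample wells on that plate plus 3 SD, cut at about 8% in these data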
HGIII-sPLA2 inh = human group III sPLA2 inhibitors, primary screen, biochemical, QFRET, BODIPY PC-A2 liposome substrate; Group 3 secretory phospholipase A2 (Homo sapiens), Q9NZ20; QFRET BODIPY PC-A2 liposome hydrolysis, fluorescence; inhibition, % at 12.2 µM; 370,000 compounds, 0.56% hits; AID 743126, 2013;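 active = inhibition above mean plus 3 SD of compounds lying within the high and low control bounds, cut at about 19% in these data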;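 also: 0% = median of test compound wells and 100% = no enzyme DMSO wells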
Target sequence (Q9NZ20 whole entry, looked up): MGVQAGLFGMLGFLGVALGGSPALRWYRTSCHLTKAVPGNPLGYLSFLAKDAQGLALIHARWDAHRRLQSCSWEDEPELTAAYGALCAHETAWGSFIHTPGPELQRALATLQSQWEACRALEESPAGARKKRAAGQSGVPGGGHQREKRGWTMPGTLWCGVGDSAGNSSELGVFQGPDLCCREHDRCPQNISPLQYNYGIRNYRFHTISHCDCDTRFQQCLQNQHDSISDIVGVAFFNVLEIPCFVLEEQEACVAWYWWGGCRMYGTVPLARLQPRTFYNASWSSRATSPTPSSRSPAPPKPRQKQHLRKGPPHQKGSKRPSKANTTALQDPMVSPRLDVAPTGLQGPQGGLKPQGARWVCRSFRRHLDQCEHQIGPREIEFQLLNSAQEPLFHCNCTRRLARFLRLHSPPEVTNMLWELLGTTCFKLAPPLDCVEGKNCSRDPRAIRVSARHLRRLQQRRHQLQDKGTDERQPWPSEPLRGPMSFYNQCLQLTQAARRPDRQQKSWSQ
MC4R antagonist = MC4R antagonists of cAMP signaling, primary screen, cell-based, TR-FRET, antagonist arm of biased-ligand search | MC4R-expressing cells, MTII-stimulated cAMP, LANCE TR-FRET | inhibition, % at 6.5 µM | 360,000 compounds, 0.48% hits | AID 540295, 2011;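 active = inhibition above its plate's cutoff, the mean of tested wells on that plate plus 3 SD, cut at about 29% in these data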;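 also: 0% = Melanotan II alone and 100% = Melanotan II plus saturating MCL0020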
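system = U2OS cells with stable human MC4R expression | also added = Melanotan II challenge after compound preincubation | dosing = one concentration, 6.5 µM nominal | incubation = compound 30 min, challenge 1 h, detection 1 h | measured by = TR-FRET with Eu-cAMP and labeled anti-cAMP, 671 nm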
Bfl-1 A1 inh = caspase 3/7 activation in MEF A1-2A-BIM cells, primary screen, A1 inhibitor project, cell-based, luminescence, HTS; Caspase-Glo 3/7 luminescence, 3 h; percent of clofoctol response, vehicle zero; caspase activation, % (no concentration beside the values); AID 2462, 2010; 330,000 compounds, 0.066% hits;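 active = over half of replicate activation scores above 10%, or exactly half above 10 with the replicate mean above 10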
Exocytosis inh = LAMP-1 surface exposure blockers, TALL-104 cells – cell-based, flow cytometry, MLPCN library, primary screen; 360,000 compounds, 0.66% hits; TALL-104 LAMP-1 surface exposure; cells stimulated with thapsigargin and PMA; inhibition, % at 10 µM;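 active = inhibition above about 55%, limit read from the data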
NTR1 agonist = agonists of human NTR1, primary screen, imaging, U2OS cells, beta-arrestin-GFP, high content. Neurotensin receptor type 1 (Homo sapiens), P30989. 330,000 compounds, 0.17% hits. activation, % at 20 µM. NTR1-U2OS beta-arrestin-GFP spot imaging, agonist mode;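 active = activation at or above 40% of the spot to cytoplasm intensity ratio, with at least 20 cells analyzed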;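 also: 0% = DMSO without peptide and 100% = 100 nM NTR1 peptide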
Exocytosis CP01 = inhibitors of lytic granule exocytosis, confirmation, TALL-104 cells, flow cytometry, Cherry Pick01. LAMP-1 externalization; stimulated with PMA plus thapsigargin. AID 651954, 2012. shares compounds with Exocytosis inh. 1,500 compounds, 11% hits. inhibition, % at 10 µM; in the data active = inhibition above about 60%;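 also: 0% = stimulated vehicle wells and 100% = unstimulated wells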
Starred values were filed as active, the others as inactive. Most compounds without a hit are left out; they make up all but 2.5% or so of the library.

Cc1oc(=O)c(NC(=O)c2ccc(Cl)cc2)cc1C(=O)c1ccccc1 was read as MC4R barr agon -1.4, HGIII-sPLA2 inh -7.1, MC4R antagonist 16.8, Bfl-1 A1 inh 0.2, Exocytosis inh 102.9*, NTR1 agonist 10.0 and Exocytosis CP01 -8.9.
Cc1cc(SCC(=O)NC2CCCCC2)nc2ccccc12 was read as MC4R barr agon -0.5, HGIII-sPLA2 inh -9.5, MC4R antagonist 7.9, Bfl-1 A1 inh 0.3, Exocytosis inh 97.7*, NTR1 agonist 1.2 and Exocytosis CP01 -13.8.
`COCc1cc(N2CCN(C(=O)OC(C)(C)C)C[C@@H]2C)ccc1N1CC[C@H](O)C1` gave HGIII-sPLA2 inh -7.3.
For CN1Cc2nnn(Cc3ccccc3)c2-c2cc(N3CCCCC3)ccc2S1(=O)=O the results were HGIII-sPLA2 inh 0.4.
`CNC(=S)NNC(=O)c1ccccc1Cl` gave MC4R barr agon 3.1, HGIII-sPLA2 inh 3.3, MC4R antagonist 3.0, Bfl-1 A1 inh -0.8, Exocytosis inh -0.4 and NTR1 agonist 0.0.
For CN1C(=O)C(=O)N2C(=C[C@]3(c4c[nH]c5ccccc45)c4ccccc4N[C@H]23)C1=O the results were HGIII-sPLA2 inh -1.4.
Screening CCOCCCNC(=O)NC12CC3CC(CC(C3)C1)C2 returned MC4R barr agon -0.6, HGIII-sPLA2 inh -2.3, MC4R antagonist 9.0, Bfl-1 A1 inh 1.6, Exocytosis inh -3.2 and NTR1 agonist -0.5.
For CN(Cc1ccc(C#CCCO)cc1)CC1CCCN(CCc2ccc(Cl)cc2)C1 (stereo unspecified) the results were MC4R barr agon 6.1, HGIII-sPLA2 inh -8.4, MC4R antagonist 18.2, Bfl-1 A1 inh 0.7, Exocytosis inh 69.6*, NTR1 agonist 1.4 and Exocytosis CP01 -10.2.
`CC(C)C[C@H](NC1(C(=O)NCCc2c[nH]c3ccccc23)CCC1)C(=O)NCCCc1ccccc1` gave HGIII-sPLA2 inh -43.4.
Screening Cc1ccc(NC(=O)CSc2nc3ccccc3c(=O)n2CCCN2CCCCC2)cc1Cl returned MC4R barr agon 5.9, HGIII-sPLA2 inh -14.0, MC4R antagonist 3.2, Bfl-1 A1 inh 0.0, Exocytosis inh 78.8*, NTR1 agonist 23.0 and Exocytosis CP01 57.9.
`Cc1ccc(Nc2nc(NCc3ccco3)c3ccccc3n2)cc1` gave MC4R barr agon 0.6, HGIII-sPLA2 inh -15.0, MC4R antagonist -2.3, Bfl-1 A1 inh -6.1, Exocytosis inh 69.3*, NTR1 agonist 34.2 and Exocytosis CP01 66.8*.
For CCc1c(-c2ccc(OC)cc2)ncn1CCc1ccccc1OC the results were HGIII-sPLA2 inh 3.3.
`COc1ccccc1Nc1nc(NCc2ccco2)c2ccccc2n1` gave MC4R barr agon 0.5, HGIII-sPLA2 inh -24.2, MC4R antagonist -6.7, Bfl-1 A1 inh 0.0, Exocytosis inh 98.9*, NTR1 agonist 2.9 and Exocytosis CP01 22.9.
